In ChEMBL document CHEMBL3817776, “Discovery and Structure-Activity Relationships of the Neoseptins: A New Class of Toll-like Receptor-4 (TLR4) Agonists” (J Med Chem, 2016) one finds Activity and EC50 data, which are given here for one compound.

pEC50: −log10 of the molar value. Calls of active or inactive are those of the source. The rule behind the calls is not given here.

In assay [1] the target is T1, Toll-like receptor 4 (Mus musculus) (UniProt Q9QUK6).
T1 sequence (whole entry): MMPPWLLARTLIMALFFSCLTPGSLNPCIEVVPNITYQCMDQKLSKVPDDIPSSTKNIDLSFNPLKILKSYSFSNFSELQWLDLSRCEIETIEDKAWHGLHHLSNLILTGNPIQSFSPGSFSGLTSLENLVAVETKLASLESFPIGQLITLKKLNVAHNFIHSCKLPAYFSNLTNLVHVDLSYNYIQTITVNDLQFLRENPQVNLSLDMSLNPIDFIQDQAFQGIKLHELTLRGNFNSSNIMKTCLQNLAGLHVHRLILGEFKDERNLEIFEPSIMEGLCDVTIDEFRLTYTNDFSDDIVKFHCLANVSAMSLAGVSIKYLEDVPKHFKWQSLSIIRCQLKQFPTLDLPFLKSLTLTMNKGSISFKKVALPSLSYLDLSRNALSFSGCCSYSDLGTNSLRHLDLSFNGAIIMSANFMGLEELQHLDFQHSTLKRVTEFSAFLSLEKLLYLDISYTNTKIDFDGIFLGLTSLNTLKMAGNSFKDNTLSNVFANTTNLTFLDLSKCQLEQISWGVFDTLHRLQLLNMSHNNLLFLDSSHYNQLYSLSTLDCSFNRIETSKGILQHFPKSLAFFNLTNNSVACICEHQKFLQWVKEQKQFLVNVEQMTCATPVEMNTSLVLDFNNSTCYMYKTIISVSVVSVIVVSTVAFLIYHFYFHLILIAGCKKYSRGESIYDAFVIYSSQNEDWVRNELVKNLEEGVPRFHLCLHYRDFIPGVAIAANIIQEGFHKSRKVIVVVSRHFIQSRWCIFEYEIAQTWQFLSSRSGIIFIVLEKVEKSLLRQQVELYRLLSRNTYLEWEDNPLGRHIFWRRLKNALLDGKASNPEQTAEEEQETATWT
In words: Agonist activity at TLR4 receptor in C57BL/6J mouse macrophages harboring Irak4 otiose/otiose mutant assessed as induction of TNFalpha release at 50 uM after 4 hrs by ELISA. An outline of the steps:
(§1)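 Macrophages taken from mice carrying disabling germline mutations or knockouts in TLR or signaling-pathway genes. Exposed to compound at 50 µM; TNF-α released into the medium measured by ELISA. Results representative of two independent experiments; error bars SEM.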

The target in assay [2] is T1, Toll-like receptor 4 (Mus musculus). Description: Agonist activity at TLR4 receptor in C57BL/6J mouse macrophages harboring Ikbkg panr2/Y mutant assessed as induction of TNFalpha release at 50 uM after 4 hrs by ELISA. An outline of the steps:
as §1

Assay [3] relates to Mus musculus. Description: Adjuvant activity in C57BL/6J mouse assessed as increase in OVA-specific IgG3 levels at 250 mg/kg, im after 21 days by ELISA. The class given is functional, organism-based. In a few lines: (§2)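 C57BL/6 mice, 4 per group, immunized i.m. with 100 µg ovalbumin (endotoxin <1 EU/mg) plus compound in propylene glycol vehicle, or vehicle alone. OVA-specific IgG subclasses in serum titrated by ELISA at day 21. Mean ± SEM.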

The subject of assay [4] is Mus musculus. In words: Adjuvant activity in C57BL/6J mouse assessed as increase in OVA-specific IgG2b levels at 250 mg/kg, im after 21 days by ELISA. In kind it is functional, organism-based. In a few lines: as §2
Assay [5] relates to Macrophage. Description: Induction of TNFalpha release in C57BL/6J mouse macrophages harboring CD14 hdl/hdl mutant at 50 uM after 4 hrs by ELISA. In kind it is functional, cell-based. An outline of the steps:
as §1

Assay [6] relates to Macrophage. Description: Induction of TNFalpha release in C57BL/6J mouse macrophages harboring TLR2 ingd/ingd mutant at 50 uM after 4 hrs by ELISA. In kind it is functional, cell-based. In a few lines: as §1
Assay [7] deals with T1, Toll-like receptor 4 (Mus musculus). Description: Agonist activity at TLR4 receptor in LY96 deficient C57BL/6J mouse macrophages assessed as induction of TNFalpha release at 50 uM after 4 hrs by ELISA. In a few lines: as §1
Assay [8] concerns Macrophage. Description: Induction of TNFalpha release in C57BL/6J mouse macrophages harboring TLR7 rsq1/rsq1 mutant at 50 uM after 4 hrs by ELISA. In kind it is functional, cell-based. In a few lines:
as §1

Assay [9] has as its system Macrophage. Description: Induction of TNFalpha release in TLR3 deficient C57BL/6J mouse macrophages at 50 uM after 4 hrs by ELISA. The class given is functional, cell-based. In a few lines:
as §1

Assay [10] concerns the target T2, Toll-like receptor 4 (Mus musculus, UniProt Q9QUK6).
T2 sequence (Q9QUK6 whole entry): T1 sequence (whole entry)
Description: (§3) Agonist activity at TLR4 in C57BL/6J mouse macrophages assessed as stimulation of TNFalpha release after 4 hrs by ELISA. In a few lines: (§4)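 Peritoneal macrophages from wild-type C57BL/6J mice, collected by PBS lavage and cultured in DMEM/10% FBS at 37 °C, 5% CO2. Seeded at 1 × 10^5 cells/well and treated 4 h with compound in DMSO (0.5% final) beside ultra-pure LPS and DMSO controls. Supernatant TNF-α measured by ELISA; mean of triplicates.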

For assay [11], the target named is T1, Toll-like receptor 4 (Mus musculus). Described as §3. An outline of the steps:
as §4

Assay [12] has the same target. Description: Agonist activity at TLR4 receptor in C57BL/6J mouse macrophages harboring Ticam1 Lps2/Lps2 mutant assessed as induction of TNFalpha release at 50 uM after 4 hrs by ELISA. An outline of the steps: as §1
Assay [13] has as its system Mus musculus. Description: Adjuvant activity in C57BL/6J mouse assessed as increase in OVA-specific IgG2a levels at 250 mg/kg, im after 21 days by ELISA. In kind it is functional, organism-based. In a few lines: as §2
Assay [14] deals with T1, Toll-like receptor 4 (Mus musculus). Description: Agonist activity at TLR4 receptor in C57BL/6J mouse macrophages harboring MYD88 poc/poc mutant assessed as induction of TNFalpha release at 50 uM after 4 hrs by ELISA. An outline of the steps: as §1
Assay [15] deals with Macrophage. In words: Induction of TNFalpha release in C57BL/6J mouse macrophages harboring TLR9 CpG3/CpG3 mutant at 50 uM after 4 hrs by ELISA. The class given is functional, cell-based. In a few lines:
as §1

The test system of assay [16] is Macrophage. In words: Induction of TNFalpha release in C57BL/6J mouse macrophages harboring TLR6 int/int mutant at 50 uM after 4 hrs by ELISA. The class given is functional, cell-based. In a few lines:
as §1

Assay [17] relates to Mus musculus. In words: Adjuvant activity in C57BL/6J mouse assessed as increase in OVA-specific IgG1 levels up to 250 mg/kg, im after 21 days by ELISA. The class given is functional, organism-based. In a few lines: as §2
The species named for assay [18] is Mus musculus. In words: Agonist activity at TLR4 lps3/lps3 mutant in C57BL/6J mouse macrophages assessed as stimulated release of TNFalpha after 4 hrs by ELISA. An outline of the steps:
as §1

For the compound `CC(C)(C)OC(=O)[C@H](CCc1ccccc1)NC(=O)c1ccc(N)c(CCc2ccc(O)cc2)c1`, the result in [1], in [2], in assay [7], in assay [12], in assay [14] and in [18] was inactive. In addition, the result in [3], in [4], in assay [5], in [6], in assay [8] and in assay [9] was Active. Also, the result in assay [13], in [15] and in assay [16] was Active. Also, the pEC50 in assay [10] is 4.73. In addition, the Activity result in assay [11] and in assay [17] was “Dose-dependent effect” throughout.
